Bioassay records (PubChem)
An excerpt weighted towards active compounds, which were near 3.5% of everything screened.
RGS4 block: human RGS4 inhibition. B-score at 10 µM. hit rate 0.45% among 310,000. HEK293 M3R/RGS4 inducible, Fluo-4 calcium flux; hits give high values; triggered by carbachol at its EC20. AID 463165;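 active = B-score, a plate-corrected calcium signal, over three deviations above library mean, with baseline fluorescence within five deviations of library mean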;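 also: RGS4 expression induced by doxycycline in cells with stable M3 receptor; B-score is computed from the integrated fluorescence ratio over baseline after carbachol; higher B-score means a larger calcium signal and so more RGS4 inhibition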
Target sequence (P49798 whole entry, looked up): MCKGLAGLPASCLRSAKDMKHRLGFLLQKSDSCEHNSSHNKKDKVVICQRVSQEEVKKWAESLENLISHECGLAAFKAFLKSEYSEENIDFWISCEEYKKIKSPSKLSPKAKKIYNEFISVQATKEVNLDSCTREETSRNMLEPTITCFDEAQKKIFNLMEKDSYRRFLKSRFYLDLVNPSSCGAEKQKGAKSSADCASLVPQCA
MrgX1 antagonist: antagonists of human MrgX1 receptor; Q96LB2; MRGX1-HEK293 calcium flux, Fluo-4, BAM8-22 antagonism; hits give low values; B-score at 10 µM; hit rate 1.3% among 310,000; AID 588676;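 active = calcium-response B-score plate-corrected more than 3 library SD below zero, starting fluorescence within 5 deviations, no agonist response on first addition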;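 also: peak minus trough fluorescence over baseline after final BAM8-22 challenge near maximal dose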
Target sequence (Q96LB2 whole entry, looked up): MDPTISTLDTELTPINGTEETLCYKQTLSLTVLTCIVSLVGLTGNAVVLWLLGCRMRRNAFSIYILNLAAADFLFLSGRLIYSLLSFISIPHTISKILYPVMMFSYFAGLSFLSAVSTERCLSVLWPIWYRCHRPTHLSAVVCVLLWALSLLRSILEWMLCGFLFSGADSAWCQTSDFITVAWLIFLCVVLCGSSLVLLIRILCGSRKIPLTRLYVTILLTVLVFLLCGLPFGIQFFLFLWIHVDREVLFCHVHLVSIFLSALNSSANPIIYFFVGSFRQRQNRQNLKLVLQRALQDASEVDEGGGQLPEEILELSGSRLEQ
MrgX1 allo act: allosterically activates human MrgX1 receptor signaling | MrgX1-HEK293, Fluo-4 calcium flux, FDSS; hits give high values | Q96LB2 | hit rate 0.63% among 310,000 | B-score at 10 µM;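 active = plate-corrected calcium response at least 3 library SD above typical, normal starting fluorescence, not activating the receptor alone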;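 also: compound read alongside a low EC10 to EC30 dose of BAM8-22 agonist; peak minus trough fluorescence over baseline measured at the second addition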
MrgX1 agonist: agonists of human MrgX1 receptor; hit rate 0.44% among 310,000; MrgX1-HEK293 cells, Fluo-4 calcium fluorescence, agonist mode; hits give high values; Q96LB2; B-score at 10 µM;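 active = calcium response B-score plate-corrected fluorescence ratio at least 3 library SD, with starting fluorescence B-score inside 5 SD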
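Test system: HEK293 cells stably expressing human MrgX1 receptor; Input: fifteen thousand cells per well; Dosing: compound delivered in addition one of three; Schedule: overnight seeding, then 1 h dark dye loading; Technique: Fluo-4 NW calcium fluorescence; Measure: B-scored fluorescence response ratio; Controls: positive and negative controls per plate.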
RGS4 act: RGS4 potentiation or activation; hit rate 0.92% among 310,000; B-score at 10 µM; HEK293 M3R/inducible RGS4, carbachol calcium flux Fluo4; hits give low values; AID 463111;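 active = B-score of the integrated calcium signal more than 4 SD below the library mean, with starting fluorescence not abnormally high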;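 also: negative B-score means reduced calcium response which marks RGS4 activation or potentiation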
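Assay system: Inducible-RGS4 HEK293 cells carrying M3 receptor | Schedule: Compound preincubation 20 min at room temperature before agonist | Signal: Kinetic calcium fluorescence imaging with Fluo4-AM dye, 2 µM | Read-out basis: B score from integrated fluorescence ratio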
MrgX1 ag reconf: confirmation of human MrgX1 receptor agonists. shares compounds with MrgX1 agonist. MrgX1-HEK293, Fluo-4 calcium fluorescence, FDSS. activation, % at 10 µM. hit rate 78% among 600. AID 602412;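 active = calcium signal rise, corrected for plate position, at least 3 library SD high, with starting brightness within 5 such deviations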
HEK293 Ca flux: MrgX1 antagonist counter-screen hit in parental HEK293 cells. shares compounds with MrgX1 antagonist. fluorescence ratio F(max-min)/F0 at 10 µM. Fluo-4 calcium fluorescence, FDSS. hit rate 2% among 4,000;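 active = duplicate-averaged calcium fluorescence ratio at least three times the standard deviation of buffer wells, a nonspecific response in parental cells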
HEK293 Ca counter: MrgX1 allosteric activator counter-screen hit in parental HEK293 cells; shares compounds with MrgX1 antagonist; parental HEK293 calcium flux, Fluo-4 fluorescence ratio; hits give high values; fluorescence ratio F(max-min)/F0 at 10 µM; hit rate 0.4% among 4,000; AID 624114;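 active = calcium fluorescence ratio, averaged over duplicates, at least 3 SD of the buffer-well ratio, meaning a nonspecific response in receptor-free cells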;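 also: untransfected parental HEK293 lacking MrgX1 used as counterscreen for MrgX1 allosteric activators; fluorescence change taken during the second addition on a kinetic imager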
HEK293 Ca cntr2: activity in parental HEK293 cells lacking MrgX1 receptor. shares compounds with MrgX1 antagonist. fluorescence ratio F(max-min)/F0 at 10 µM. hit rate 8.7% among 4,000. AID 624115. Fluo-4 calcium fluorescence (FDSS); hits give high values;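 active = calcium fluorescence ratio at least three times the spread of buffer wells, meaning a non-specific response in parental cells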
* hit, by the source's call.

Results for CCOC(=O)c1cnc2c(OC)cccc2c1N1CC(C)CC(C)C1 (centres undefined) ?
RGS4 block: inactive; MrgX1 antagonist: inactive; MrgX1 allo act: inactive; MrgX1 agonist: 28*; RGS4 act: inactive; MrgX1 ag reconf: inactive; HEK293 Ca flux: inactive; HEK293 Ca counter: inactive; HEK293 Ca cntr2: inactive

Results for CCOC(=O)Cn1c(CCC(=O)O)ccc1-c1ccc(F)cc1 ?
RGS4 block: inactive; MrgX1 antagonist: inactive; MrgX1 allo act: inactive; MrgX1 agonist: 44.9*; RGS4 act: inactive; MrgX1 ag reconf: 169.6%*; HEK293 Ca flux: inactive; HEK293 Ca counter: inactive; HEK293 Ca cntr2: inactive

Results for COc1ccc(C(=O)NNC(=S)NC(=O)c2ccco2)cc1 ?
RGS4 block: inactive; MrgX1 antagonist: inactive; MrgX1 allo act: inactive; MrgX1 agonist: 83.5*; RGS4 act: inactive; MrgX1 ag reconf: 486.1%*; HEK293 Ca flux: inactive; HEK293 Ca counter: inactive; HEK293 Ca cntr2: 85.6*

How did Cn1c2c(c(=O)n(C)c1=O)[C@@]1(C(=O)Nc3ccccc31)C(C#N)=C(N)O2 do in these assays?
RGS4 block: inactive; MrgX1 antagonist: inactive; MrgX1 allo act: inactive; MrgX1 agonist: 40.9*; RGS4 act: inactive; MrgX1 ag reconf: 173.4%*; HEK293 Ca flux: inactive; HEK293 Ca counter: inactive; HEK293 Ca cntr2: inactive

How did CC1(C)CC(=O)c2c(-c3cccnc3)n[nH]c2C1 do in these assays?
RGS4 block: inactive; MrgX1 antagonist: inactive; MrgX1 allo act: inactive; MrgX1 agonist: 29.3*; RGS4 act: inactive; MrgX1 ag reconf: inactive; HEK293 Ca flux: inactive; HEK293 Ca counter: inactive; HEK293 Ca cntr2: inactive

How did CC(C)(C)C(=O)/C=c1\s/c(=C\c2ccc(-c3ccc([N+](=O)[O-])cc3)o2)c(=O)n1CC(=O)NC(N)=O do in these assays?
RGS4 block: inactive; MrgX1 antagonist: inactive; MrgX1 allo act: inactive; MrgX1 agonist: 82.2*; RGS4 act: inactive; MrgX1 ag reconf: 464.0%*; HEK293 Ca flux: 0.017*; HEK293 Ca counter: inactive; HEK293 Ca cntr2: 88.8*

What do the screens show for `O=C(NNC(=S)Nc1ccccc1)c1cccs1`?
RGS4 block: inactive; MrgX1 antagonist: inactive; MrgX1 allo act: inactive; MrgX1 agonist: inactive; RGS4 act: inactive

What do the screens show for `CC(C)[C@H](NC(=O)[C@H](Cc1ccccc1)n1c(=O)[nH]c2ccccc2c1=O)C(=O)N1CCC[C@@H]1C(=O)O`?
RGS4 block: inactive; MrgX1 antagonist: inactive; MrgX1 allo act: inactive; MrgX1 agonist: inactive; RGS4 act: inactive

How did CC(C)CCNC(=O)Cc1ccc(Nc2nc(=S)[nH]c3ccccc23)cc1 do in these assays?
RGS4 block: inactive; MrgX1 antagonist: inactive; MrgX1 allo act: inactive; MrgX1 agonist: inactive; RGS4 act: inactive

What do the screens show for `O=C(COC(=O)C1CCN(c2ccc(C(F)(F)F)cn2)CC1)NCCc1ccccc1`?
RGS4 block: inactive; MrgX1 antagonist: inactive; MrgX1 allo act: inactive; MrgX1 agonist: inactive; RGS4 act: inactive

What do the screens show for `CC1CN(C(=O)NCc2ccccc2)c2cc(Cl)ccc2O1` (centres undefined)?
RGS4 block: inactive; MrgX1 antagonist: inactive; MrgX1 allo act: inactive; MrgX1 agonist: inactive; RGS4 act: inactive

Results for Cc1ccc(-n2c(=O)[nH]c3c(oc4ccccc43)c2=O)cc1 ?
RGS4 block: inactive; MrgX1 antagonist: inactive; MrgX1 allo act: inactive; MrgX1 agonist: 77.9*; RGS4 act: inactive; MrgX1 ag reconf: 396.2%*; HEK293 Ca flux: inactive; HEK293 Ca counter: inactive; HEK293 Ca cntr2: 118*

How did O=C1Cc2ccccc2Sc2c(OCCN3CCCCC3)cccc21 do in these assays?
RGS4 block: inactive; MrgX1 antagonist: inactive; MrgX1 allo act: inactive; MrgX1 agonist: 27.3*; RGS4 act: inactive; MrgX1 ag reconf: 202.9%*; HEK293 Ca flux: inactive; HEK293 Ca counter: inactive; HEK293 Ca cntr2: inactive
